Consider one compound from ChEMBL document CHEMBL1122613, “A water-soluble cholesteryl-containing trisgalactoside: synthesis, properties, and use in directing lipid-containing particles to the liver” (J Med Chem, 1984).

A short description of data set [1]: [125I]- uptake in liver after perfusion on administration of 0.25 nmol of compound/ug of [125I]- LDL protein. It is filed as ADME, tissue-based. Conditions: rat. Summed up: (§1)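 Human LDL (d 1.019–1.063) was labeled with 125I. 20 μg LDL-protein was mixed with 0, 5 or 13 μg compound in water for 10 min at room temperature, then given iv to pentobarbital-anesthetized male rats. At 10 min, blood was taken by aortic puncture and the liver perfused via the portal vein (Ca2+-free Hanks, 14 mL/min, 8 min), then excised. Samples were γ-counted; results are % injected dose.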

Data set [2] concerns Rattus norvegicus. Kind of data set: Amount of [125I]- remaining in blood 10 min after administration of 0.65 nmol of compound/ug of [125I]- LDL protein in rat preinjected with Glc-N-Ac 110 mg. Conditions: in vivo. The data set is classed as ADME, organism-based. The gist of the method: (§2)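 110 mg 2-acetamido-2-deoxygalacto- or -glucopyranose was injected iv 1 min before the 125I-LDL, which had been preincubated 10 min at room temperature with compound (13 μg per 20 μg LDL-protein). Rats were pentobarbital-anesthetized males. Blood was taken at 10 min, and the liver was perfused with Ca2+-free Hanks and excised. Samples were γ-counted; blood totals assume 4 mL serum/100 g body weight; values are % injected dose.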

Data set [3] can be described thus: [125I]- uptake in liver after perfusion on administration of 0.65 nmol of compound/ug of [125I]- LDL protein in rats preinjected with Glc-N-Ac 110 mg. The data set is classed as ADME, tissue-based. The settings on record: rat, in vivo. The gist of the method: as §2
Data set [4] can be described thus: [125I]- uptake in liver after perfusion on administration of 0 nmol of compound/ug of [125I]- LDL protein. It is filed as ADME, tissue-based. The settings on record: rat. The gist of the method: as §1
Data set [5] in a line: 14C uptake in liver after perfusion on administration of 0 mol of [14C]- sucrose containing liposomes with compound. The data set is classed as ADME. Conditions: rat.
Data set [6] deals with Rattus norvegicus. The data set is described as follows: Amount of [125I]- remaining in blood 10 min after administration of 0.65 nmol of compound/ug of [125I]- LDL protein in rats preinjected with Gal-N-Ac 110 mg. It is filed as ADME, organism-based. The settings on record: in vivo. Summed up: as §2
The test system of data set [7] is Rattus norvegicus. Kind of data set: Amount of [125I]- remaining in blood 10 min after administration of 0.65 nmol of compound/ug of [125I]- LDL protein. The data set is classed as ADME, organism-based. The gist of the method:
as §1

The subject of data set [8] is Rattus norvegicus. Kind of data set: Amount of [125I]- remaining in blood 10 min after administration of 0 nmol of compound/ug of [125I]- LDL protein. The data set is classed as ADME, organism-based. Summed up: as §1
The species named for data set [9] is Rattus norvegicus. Kind of data set: Amount of 14C remaining in blood 120 min after injection of 0 mol of [14C]- sucrose containing liposomes with compound. It is filed as ADME, organism-based. Conditions: 2 h.
Data set [10] can be described thus: [125I]- uptake in liver after perfusion on administration of 0.05 nmol of compound/ug of [125I]- LDL protein. The data set is classed as ADME, tissue-based. The settings on record: rat.
The species entered for data set [11] is Rattus norvegicus. The data set is described as follows: Amount of 14C remaining in blood 120 min after injection of 0.1 mol of [14C]- sucrose containing liposomes with compound. It is filed as ADME, organism-based. Conditions: 2 h.
A short description of data set [12]: 14C uptake in liver after perfusion on administration of 0.1 mol of [14C]- sucrose containing liposomes with compound. It is filed as ADME. The settings on record: rat.
The nature of data set [13]: [125I]- uptake in liver after perfusion on administration of 0.65 nmol of compound/ug of [125I]- LDL protein. The data set is classed as ADME, tissue-based. The settings on record: rat. The gist of the method: as §1
The subject of data set [14] is Rattus norvegicus. Kind of data set: Amount of [125I]- remaining in blood 10 min after administration of 0.25 nmol of compound/ug of [125I]- LDL protein. The data set is classed as ADME, organism-based. The gist of the method: as §1
Data set [15] is described as follows: [125I]- uptake in liver after perfusion on administration of 0.65 nmol of compound/ug of [125I]- LDL protein in rats preinjected with Gal-N-Ac 110 mg. It is filed as ADME, tissue-based. Conditions: rat, in vivo. The gist of the method: as §2
In data set [16] the test system is Rattus norvegicus. The data set is described as follows: Amount of [125I]- remaining in blood 10 min after administration of 0.05 nmol of compound/ug of [125I]- LDL protein. The data set is classed as ADME, organism-based.

With `CC(C)CCC[C@@H](C)[C@H]1CC[C@H]2[C@@H]3CC=C4C[C@@H](OC(=O)CCC(=O)NCC(=O)NC(CO[C@@H]5O[C@H](CO)[C@H](O)[C@H](O)[C@H]5O)(CO[C@@H]5O[C@H](CO)[C@H](O)[C@H](O)[C@H]5O)CO[C@@H]5O[C@H](CO)[C@H](O)[C@H](O)[C@H]5O)CC[C@]4(C)[C@H]3CC[C@]12C`, the Activity worked out at 33% in data set [1]; 27% in the data set on Rattus norvegicus [2]; 39% in [3]; 1.9% in data set [4]; 3% in data set [5]; 94% with Rattus norvegicus [6]. Moreover, the Activity in the data set on Rattus norvegicus [7] is listed as 23%; with Rattus norvegicus [8], 97%; in the data set listed under Rattus norvegicus [9], 82%; in [10], 2%; in the data set filed under Rattus norvegicus [11] it was 48%; in data set [12] it was 48%. Also, the Activity in data set [13] stood at 41%; in the data set with Rattus norvegicus [14], 57%; in data set [15], 3.2%; in the data set on Rattus norvegicus [16], 96%.
